Reference: ChEMBL document CHEMBL1125654, “New inhibitors of human renin that contain novel replacements at the P2 site” (J Med Chem, 1991)

Assays:
Renin [1] = biological target: T1, Renin (Homo sapiens, UniProt P00797); assay: Inhibitory activity against monkey plasma renin.; type: cell-free, Cercopithecidae; conditions: target entry is the homologue from another species
T1 sequence (P00797 whole entry): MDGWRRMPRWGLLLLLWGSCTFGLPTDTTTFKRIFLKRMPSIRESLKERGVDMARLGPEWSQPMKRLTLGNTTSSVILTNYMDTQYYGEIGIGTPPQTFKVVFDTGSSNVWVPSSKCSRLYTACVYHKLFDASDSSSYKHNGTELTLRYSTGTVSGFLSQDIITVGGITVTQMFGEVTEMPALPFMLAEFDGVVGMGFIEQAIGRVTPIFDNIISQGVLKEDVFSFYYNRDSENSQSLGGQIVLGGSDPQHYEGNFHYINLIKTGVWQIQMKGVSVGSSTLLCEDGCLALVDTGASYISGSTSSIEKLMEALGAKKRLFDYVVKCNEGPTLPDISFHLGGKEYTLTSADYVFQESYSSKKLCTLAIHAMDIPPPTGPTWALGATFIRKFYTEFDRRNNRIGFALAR
In short: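 Plasma from salt-depleted, furosemide-treated monkeys (native renin and angiotensinogen) incubated with maleate buffer (pH 6.0), PMSF and inhibitor in DMSO for 60 min at 37 °C. Plasma renin activity was 3–8 ng AI/mL per h. Percent inhibition was taken vs DMSO vehicle tubes, and IC50 from six concentrations by nonlinear regression.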

Renin [2] = biological target: T1, Renin; assay: Inhibitory activity against human plasma renin; G means not measured; type: cell-free
[3] = Partition coefficient (logD7.4); conditions: octanol/water
Cathepsin D [4] = biological target: T2, Cathepsin D (Bos taurus, UniProt P80209); assay: (§1) Inhibitory activity against bovine cathepsin D was determined
T2 sequence (P80209 whole entry): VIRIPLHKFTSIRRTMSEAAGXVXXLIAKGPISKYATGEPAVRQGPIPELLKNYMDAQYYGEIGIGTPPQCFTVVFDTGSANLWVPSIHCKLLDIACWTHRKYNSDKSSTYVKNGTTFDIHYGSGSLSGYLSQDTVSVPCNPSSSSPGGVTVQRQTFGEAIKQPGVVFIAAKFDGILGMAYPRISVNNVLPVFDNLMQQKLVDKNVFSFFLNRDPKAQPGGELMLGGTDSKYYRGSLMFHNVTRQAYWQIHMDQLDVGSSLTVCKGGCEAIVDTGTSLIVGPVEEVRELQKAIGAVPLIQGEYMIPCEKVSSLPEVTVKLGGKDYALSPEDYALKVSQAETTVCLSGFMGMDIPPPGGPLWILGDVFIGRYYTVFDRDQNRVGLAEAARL
In short: (§2)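 Bovine cathepsin D activity assayed in duplicate as hydrolysis of bovine hemoglobin (2× crystallized) at pH 3.2, 37 °C. Net absorbance at 280 nm read in acid-precipitated supernatants of inhibited vs uninhibited controls. IC50 from six inhibitor concentrations by nonlinear regression.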

Cathepsin D (Bos taurus) = biological target: T3, Cathepsin D (Bos taurus) (UniProt P80209); assay: as §1; conditions: concentration not given here; in short: as §2
T3 sequence (whole entry): T2 sequence (P80209 whole entry)

[5] = solubility in phosphate buffer at pH 7.4; type: physicochemical
Cathepsin D [6] = biological target: T2, Cathepsin D; assay: Inhibitory activity against bovine Cathepsin D was determined; in short: as §2
Renin [7] = biological target: T1, Renin; assay: Inhibitory activity against human plasma renin; type: cell-free
Renin (Homo sapiens) = biological target: T4, Renin (Homo sapiens) (UniProt P00797); assay: Inhibitory activity against monkey plasma renin was determined at 10e-5 M concentration; type: cell-free; conditions: Cercopithecidae, target entry is the homologue from another species
T4 sequence (whole entry): T1 sequence (P00797 whole entry)
In short: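 Angiotensin I generated from monkey plasma (native renin and angiotensinogen) with maleate buffer pH 6.0, PMSF and inhibitor in DMSO, 60 min at 37 °C. Percent inhibition estimated against DMSO vehicle control tubes. Plasma renin activity 3–8 ng AI/mL per h.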

Structure (SMILES) | IC50 (Renin [1]) [µM] | logD ([3]; pH 7.4, logD) | IC50 (Renin [7]) [µM] | also measured
NCCC1CN(C(=O)C[C@H](O)C(CC2CCCCC2)NC(=O)C(CC#CC/N=C(/N)N[N+](=O)[O-])NC(=O)C(Cc2cccc3ccccc23)Cc2cccc3ccccc23)CCO1 (some centres not stated) |  |  |  | inhibition (Cathepsin D (Bos taurus)): 0.7%
C/N=C(\S)NCCCCC(NC(=O)C(Cc1cccc2ccccc12)Cc1cccc2ccccc12)C(=O)NC(CC(C)C)[C@@H](O)CC(=O)NC(CC(C)C)C(=O)NCc1ccccc1 (some centres not stated) | 0.099 | 6.7 | 0.06 | solubility [5]: < 0.01 mg/mL
CCC(C)CNC(=O)C[C@H](O)C(CC(C)C)NC(=O)C(CCCCNP(=O)(Oc1ccccc1)Oc1ccccc1)NC(=O)C(Cc1cccc2ccccc12)Cc1cccc2ccccc12 (some centres not stated) |  |  | 0.74 | inhibition (Renin (Homo sapiens)): 48%; logD ([3]; pH 7.4): 7.88
CCC(C)CNC(=O)C[C@H](O)C(CC(C)C)NC(=O)C(CCCCNS(=O)(=O)c1ccc(C)cc1)NC(=O)C(Cc1cccc2ccccc12)Cc1cccc2ccccc12 (some centres not stated) |  | 6.7 | 3 | inhibition (Renin (Homo sapiens)): 48%

The next lines start with results.

IC50 (Renin [1]) [µM] | logD ([3]; pH 7.4, logD) | IC50 (Renin [7]) [µM] | Structure (SMILES) | also measured
0.0046 | 5.32 |  | CCC(C)CNC(=O)C[C@H](O)C(CC(C)C)NC(=O)C(CC#CCNC(C)=O)NC(=O)C(Cc1cccc2ccccc12)Cc1cccc2ccccc12 (stereo in doubt; 55a) | IC50 (Renin [2]): 0.002 µM; IC50 (Cathepsin D [4]): 0.078 µM
0.009 |  |  | CC(=O)NCC#CCC(NC(=O)C(Cc1cccc2ccccc12)Cc1cccc2ccccc12)C(=O)NC(CC1CCCCC1)[C@@H](O)CC(=O)N1CCOC(CCN)C1 (some centres not stated) | inhibition (Cathepsin D (Bos taurus)): 0.3%
0.023 | 5.71 | 0.013 | CCC(C)CNC(=O)C[C@H](O)C(CC(C)C)NC(=O)C(CCCC/N=C(/S)NC)NC(=O)C(Cc1cccc2ccccc12)Cc1cccc2ccccc12 (some centres not stated) | solubility [5]: < 0.01 mg/mL; IC50 (Cathepsin D [6]): 0.781 µM
